An excerpt weighted towards active compounds, which were near 1.3% of everything screened.
HGIII-sPLA2 inh: Blocks human group III sPLA2 activity; Q9NZ20; QFRET BODIPY PC-A2 liposome hydrolysis, fluorescence; inhibition, % at 12.2 µM; 370,000 compounds, 0.56% hits;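 active = inhibition above mean plus 3 SD of compounds lying within the high and low control bounds, cut at about 19% in these data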;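 also: 0% = median of test compound wells and 100% = no enzyme DMSO wells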
Target sequence (Q9NZ20 whole entry, looked up): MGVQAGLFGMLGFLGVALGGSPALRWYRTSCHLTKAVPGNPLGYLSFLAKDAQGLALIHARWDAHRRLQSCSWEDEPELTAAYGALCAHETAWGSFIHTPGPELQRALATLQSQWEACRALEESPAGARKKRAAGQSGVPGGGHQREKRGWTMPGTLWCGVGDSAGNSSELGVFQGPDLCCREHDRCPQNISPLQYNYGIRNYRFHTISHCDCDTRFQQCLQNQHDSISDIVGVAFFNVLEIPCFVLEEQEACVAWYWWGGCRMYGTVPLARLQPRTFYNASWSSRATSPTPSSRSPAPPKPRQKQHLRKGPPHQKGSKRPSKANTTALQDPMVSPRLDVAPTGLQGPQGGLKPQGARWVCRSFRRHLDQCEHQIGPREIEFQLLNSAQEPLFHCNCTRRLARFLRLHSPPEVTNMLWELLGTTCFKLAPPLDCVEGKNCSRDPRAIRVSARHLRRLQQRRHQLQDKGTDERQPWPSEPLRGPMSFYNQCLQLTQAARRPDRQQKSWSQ
Efflux pump inh: antifungal efflux pump inhibition, Nile Red retention; 330,000 compounds, 0.44% hits; AID 485275; inhibition, % at 10 µM; S. cerevisiae Candida pump triplex;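 active = plate passing quality check with inhibition over a set limit, or well fluorescence over plate mean plus 4 SD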;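 also: Nile Red retained in pooled yeast measured as flow cytometry median fluorescence; 0% = buffer negative control and 100% = Enniatin B positive control; higher means more Nile Red kept so more efflux inhibition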
MT1-MMP act inh: blocks activation of human MT1-MMP; P50281; GFP/RFP ratio change, % at 20 µM; 360,000 compounds, 0.061% hits; HT1080 RFP-PRO-GFP cells, GFP/RFP ratio fluorescence, overnight; percent of plate control window, DMSO zero;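 active = GFP/RFP ratio change of at least 30% with cell ATP level not reduced by more than half and red fluorescence within 50% of control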
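system = RFP-PRO-GFP reporter HT1080 cells | dosing = 20 µM single dose, 1% DMSO | timing = overnight cell settling, then overnight compound exposure, 37 °C, 5% CO2 | read-out basis = GFP/RFP fluorescence ratio | controls = DMSO and RFP-L50D-GFP cell wells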
TAG inh: inhibitors of triacylglycerol accumulation. H9c2 cells, Nile Red lipid (TAG) fluorescence; cells loaded with 200 µM oleic acid. 230,000 compounds, 0.66% hits. inhibition, % at 12.5 µM;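 active = pattern-corrected inhibition of lipid staining of at least 50% with the nuclear-stain viability signal not falling by more than 50%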;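 also: 0% = DMSO wells and 100% = triacsin C control wells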
hGIII sPLA2 conf: human GIII-sPLA2 inhibition, confirmation; shares compounds with HGIII-sPLA2 inh; recombinant hGIII-sPLA2, BODIPY PC-A2 QFRET fluorescence; inhibition, % at 12.2 µM; 2,000 compounds, 34% hits;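 active = mean inhibition across triplicates above the hit cutoff set in the earlier primary screen, cut at about 19% in these data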;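 also: 0% = enzyme with DMSO and 100% = DMSO wells lacking enzyme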
BODIPY interf: optically interferes with 535nm fluorescence in sPLA2 counter-screen; shares compounds with HGIII-sPLA2 inh; BODIPY FL product fluorescence interference, QFRET; inhibition, % at 12.2 µM; 2,000 compounds, 8.5% hits;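 active = average inhibition above the solvent-only control mean plus 3 SD, cut at about 6% in these data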;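 also: 0% = DMSO with substrate plus product and 100% = DMSO with substrate alone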
BODIPY interf DR: counter-screen for HGIII-sPLA2 inhibitors: 535nm fluorescence interference, dose response; BODIPY FL product fluorescence interference, cell-free; 240 tested, under 10 active; shares compounds with HGIII-sPLA2 inh; IC50, µM;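 active = IC50 at or below 10 µM; inactive = IC50 above 10 µM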
Starred values were filed as active, the others as inactive; · = no result given.

SMILES | HGIII-sPLA2 inh | Efflux pump inh | MT1-MMP act inh | TAG inh | hGIII sPLA2 conf | BODIPY interf | others
O=C(Nc1ccccc1OC(F)F)c1oc2ccccc2c1COc1ccccc1 | 25* | 0 | 1 | · | 4 | -13
COc1ccc(-c2noc(-c3csc([C@@H]4O[C@H](CO)[C@H](O)[C@H](O)[C@H]4O)n3)n2)cc1OC | 5 | · | -1 | 0 | · | ·
CCOC(=O)C(=O)NNc1ccc(F)cc1 | 21* | 0 | 1 | 12 | -2 | -4
O=C(CSc1nc2ccccc2c(=O)n1-c1ccc(Cl)cc1)NNC(=S)Nc1ccccc1 | 33* | · | · | · | 27* | 4
COc1ccc(N=Nc2nc(-c3ccccc3)c(-c3ccccc3)[nH]2)cc1 | 28* | -1 | -9 | · | 30* | 2 | BODIPY interf DR=>122
COc1ccc(C(=O)NC(Oc2ccccc2)C(Cl)(Cl)Cl)cc1 (configuration not stated) | 21* | 0 | 0 | 8 | 14 | -1
COc1ccc(C(NC(C)=O)c2cc(Cl)c3cccnc3c2O)cc1OC (configuration not stated) | 1 | 0 | -8 | · | · | ·
O=C1c2cccc(O)c2C(=O)c2c(O)cc(CO)cc21 | · | 0 | · | · | · | ·
CC1Sc2ccccc2N(CC(=O)N(C(C)C)C(C)C)C1=O (configuration not stated) | -4 | 0 | -5 | 24 | · | ·
Cc1cc(N2CCN(c3ccccc3)CC2)n2ncnc2n1 | 93* | 0 | 6 | -12 | 0 | -7
CCOCCCNC(=S)Nc1ccc(Br)cc1Cl | 20* | 0 | 3 | -18 | 5 | -6
CCCNC(=O)Nc1cccc(NC(C)=O)c1 | -4 | 0 | -3 | 5 | · | ·
COc1ccc(-c2cc(C)no2)cc1S(=O)(=O)NCCCN1CCCCCC1 | -2 | 0 | 2 | · | · | ·
COc1cc2cc(NC(C)=O)cc(NCc3ccccc3)c2cc1OC | 21* | 0 | -1 | · | 19 | -2
C=CCNc1nc(NCCOC)c2sc(-c3ccccc3)cc2n1 | -10 | · | 10 | 5 | · | ·
COc1ccc(-c2c(Cc3ccccc3)nc(NC(=O)c3ccccc3)n2C)cc1 | 19* | · | · | · | 11 | -7
O=C(c1cccc([N+](=O)[O-])c1)N1CCc2ccccc21 | 11 | 0 | -3 | · | · | ·
CC(=O)CC[C@H]1CC[C@]2(CCCN(C(=O)c3ccccc3)C2)O1 | 8 | · | · | · | · | ·
CCn1c(-c2csc3c2CCCC3)n[nH]c1=S | 29* | 0 | 2 | · | 30* | 2 | BODIPY interf DR=>122
CCOC(=O)N1CCN(C(=O)c2cc3cc(OC)c(OC)cc3[nH]2)CC1 | 6 | 0 | 5 | · | · | ·
CC(=O)N(C)c1ccc(N2CCOCC2)c2c1C(=O)c1ccccc1C2=O | -3 | 0 | 4 | 13 | · | ·
O=C(C(Cl)Cl)N1CCN(Cc2ccc3c(c2)OCO3)CC1 | 1 | 0 | 1 | · | · | ·
O=C(c1cnn2c(-c3ccccc3)cc(-c3ccccc3)nc12)N1CCN(Cc2ccccc2)CC1 | -20 | 0 | -2 | 2 | · | ·
NC(=O)c1ccc[n+](Cc2ccccc2)c1 | 19* | 0 | 1 | · | 1 | -6
C=C[C@]1(C)C=C2C(=O)[C@@]3(O)OC(=O)[C@@]4(CCCC(C)(C)[C@H]34)[C@@]2(O)CC1 | 6 | · | -9 | · | · | ·
SMILES | HGIII-sPLA2 inh | Efflux pump inh | MT1-MMP act inh | TAG inh | hGIII sPLA2 conf | BODIPY interf | others
CCC(C)(C)NC(=O)C(c1sccc1C)N(Cc1ccco1)C(=O)c1csnn1 (configuration not stated) | -1 | 0 | -3 | · | · | ·
O=C(CNc1ccc(Cl)cc1)NNC(=S)NCc1ccccc1 | 25* | 0 | 2 | 0 | 38* | 4 | BODIPY interf DR=>122
O=C(CSc1nnc(-c2ccccc2)n1-c1ccc(Cl)cc1)NNC(=S)Nc1ccccc1 | 26* | 2 | 1 | · | 39* | -7 | BODIPY interf DR=>122
COc1ccccc1-c1cc2c(c3c1ccn3C)C1CCC2C1 (configuration not stated) | 22* | · | 5 | · | 4 | -3
CCN(CC)c1ccc(C(NC(=O)C(C)C)c2ccc3cccnc3c2O)cc1 (configuration not stated) | 36* | · | -9 | 31 | 23* | -2
C=CCN1C(=O)/C(=C2/Sc3ccccc3N2C)SC1=Nc1c(C)n[nH]c1C | · | 0 | 3 | · | · | ·
COc1ccc(CCNC(=O)c2cnc3ccccn3c2=O)cc1 | 21* | 0 | 1 | -10 | -5 | -4
CCOC(=O)NN1C(=O)c2ccccc2NC1C (configuration not stated) | -2 | 0 | 0 | 6 | · | ·
O=C(NCCc1ccccc1)c1c(O)c2cccc3c2n(c1=O)CC3 | 8 | 0 | 3 | -3 | · | ·
COc1ccc(Cc2nnc(SCC(=O)Nc3cc(Cl)ccc3C)[nH]c2=O)cc1 | -3 | 0 | 3 | -12 | · | ·
Nc1ccc2c(c1)Cc1cc(Cl)c(Cl)cc1-2 | 18 | · | -5 | 17 | · | ·
COc1ccc(S(=O)(=O)N2CCN(C(=O)Nc3ccccc3OC)CC2)cc1 | 3 | 0 | -2 | -9 | · | ·
O=c1[nH]c(=S)[nH]c2c1C(c1ccc(Cl)cc1)OC(C1CCCCC1)C2 (configuration not stated) | -3 | · | -3 | · | · | ·
CCCN1C[C@@H](C)[C@@H](OC)CN(C)C(=O)c2ccc(NC(=O)c3cccc(F)c3)cc2OC[C@H]1C | 20* | · | 1 | · | 4 | -11
COc1cc(C)ccc1Oc1nc(-c2ccccc2O)nc2ccccc12 | 7 | 0 | -2 | 7 | · | ·
Fc1ccc(-n2c(-c3cc(C4CC4)[nH]n3)n[nH]c2=S)cc1Cl | 28* | 0 | 3 | 10 | 23* | 1
Nc1ccc(-c2nc3ccc(N)cc3[nH]2)cc1 | 3 | 0 | 12 | 2 | · | ·
COc1ccc(-c2cc(C(F)F)n3ncc(C(=O)N4CCc5ccccc54)c3n2)cc1 | 9 | 0 | 2 | · | · | ·
CC1(C)Cc2nc3sc(C(=O)NCCCO)c(N)c3cc2CO1 | 21* | 0 | 6 | 11 | -1 | -4
Cc1ccccc1-n1c(=O)n(Cc2ccco2)c(=O)c2[nH]cnc21 | 9 | 0 | 5 | · | · | ·
Cc1ccc2c(c1)c1c(n2CC(O)CN2CCCCC2C)CCCC1 (configuration not stated) | -13 | 0 | 2 | 13 | · | ·
C[C@@H]1CN(C(=O)OC(C)(C)C)CCN1c1ccc(N2CC[C@H](O)C2)c(C#N)c1 | 21* | · | · | · | 8 | -13
O=C(CC(=O)N/N=C/c1ccccc1O)NCc1cccnc1 | 19* | 0 | 5 | · | -4 | -4
CCOc1cc(N2CCOCC2)c(OCC)cc1NC(=O)c1ccc(OCc2c(C)noc2C)c(OC)c1 | 20* | 0 | 8 | · | 4 | -30
CC1CN(Cc2ccccc2Cl)CC(C)O1 (configuration not stated) | 19* | 0 | 2 | · | -1 | -10
O=C(Nc1nc(Cc2ccccc2)c(Cc2ccccc2)n1Cc1ccccc1)c1ccccc1 | 6 | · | · | · | · | ·

Source: PubChem
